Drawing on ChEMBL document CHEMBL1158380 (Eur J Med Chem, 2009), this text covers IC50 and Activity for eleven compounds.

A value given as a limit tells only on which side of the number the result lay.

The subject of one assay is MCF7. Briefly: Antiproliferative activity against human MCF7 cells after 48 hrs by sulforhodamine B assay. The format is functional, cell-based. The following applies: MCF7, 48 h. In outline: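 MCF-7 cells from the NCI screening program, grown as monolayers in RPMI 1640 with 5% FBS at 37 °C in humidified 5% CO2. Cells were seeded 24 h before compound addition (DMSO, final 1% v/v) at varying concentrations.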
For orientation: Sulforhodamine B stains cellular protein and so reports cell mass.

Assay [1] is filed under the species Bos taurus. The assay can be described thus: Displacement of [3H]colchicine from bovine brain tubulin at 5 uM by scintillation counting. In outline:
(§1)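 Electrophoretically homogeneous bovine brain tubulin (1.0 µM, 0.1 mg/mL) in a tubulin-stabilizing buffer with 5.0 µM [3H]colchicine and compound at 1.0, 5.0 or 50 µM, final DMSO 5% (v/v). Incubation was 10 min at 37 °C. Reactions were stopped with ice water and filtered through stacked DEAE-cellulose filters. Read-out is % inhibition of colchicine binding.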
For orientation: Displacement assays read how much labelled ligand stays bound in the presence of the test substance.

Assay [2] is filed under the species Bos taurus. Briefly: Displacement of [3H]colchicine from bovine brain tubulin at 50 uM by scintillation counting. Summed up: as §1
Assay [3] is described as follows: Inhibition of bovine brain tubulin by spectrophotometry. Further details: species or system Bos taurus. Summed up: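 Assembly of electrophoretically homogeneous bovine brain tubulin at 10 µM (1.0 mg/mL) in 0.8 M monosodium glutamate pH 6.6 with 4% DMSO. Tubulin was preincubated with compound at varying concentrations for 15 min at 30 °C without GTP, chilled, then 0.4 mM GTP was added. After a jump from 0 to 30 °C, turbidity at 350 nm was followed for 20 min.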

Assay [4] is filed under the species Bos taurus. Briefly: Displacement of [3H]colchicine from bovine brain tubulin at 1 uM by scintillation counting.
Another assay deals with MDA-MB-435. The assay can be described thus: Cytotoxicity against human MDA-MB-435 cells after 72 hrs by MTT assay. The following applies: MDA-MB-435, 72 h. It counts as functional, cell-based. In outline: (§2)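 Four human tumour lines (MDA/MB-435, HCT-8, SF-295, HL-60) were exposed to compound at 0.0009–5 µg/mL for 72 h. Growth was quantified by living-cell reduction of MTT to blue formazan.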

The next assay deals with HCT-8. Briefly: Cytotoxicity against human HCT8 cells after 72 hrs by MTT assay. It counts as functional, cell-based. The note with it: HCT-8, 72 h. Summed up:
as §2
In general terms: Tetrazolium assays rely on reduction of a dye to a coloured formazan, in cell work by metabolically active cells.

Another assay has as its system SF-295. Briefly: Cytotoxicity against human SF295 cells after 72 hrs by MTT assay. The following applies: SF-295, 72 h. It counts as functional, cell-based. Summed up: as §2
In the next assay the test system is HL-60. Briefly: Cytotoxicity against human HL60 cells after 72 hrs by MTT assay. It counts as functional, cell-based. The following applies: HL-60, 72 h. In outline: as §2

Take `COc1ccc(Cc2cc(OC)c(OC)c(OC)c2)cc1`: the IC50 – broadly, the concentration that inhibits the measured activity by half – with MCF7 came to 130 nM; in assay [3], 4000 nM. Besides, the Activity in the assay filed under Bos taurus [1] was determined as 36%; in the assay listed under Bos taurus [2], 83%.

For `COc1ccc(/C=C/c2cc(OC)c(OC)c(OC)c2)cc1`, the IC50 with MCF7 worked out at 4.8 nM; in [3], 1100 nM. Besides, the Activity in the assay filed under Bos taurus [4] amounted to 74%; in the assay listed under Bos taurus [1] it was 97%.

On to `COc1ccc(CCc2cc(OC)c(OC)c(OC)c2)cc1`, for which the IC50 in the assay with MCF7 stood at 78 nM; in assay [3], 2600 nM. Also, the values for the Activity in the assay filed under Bos taurus [1] and in the assay listed under Bos taurus [2] were 50% and 89%, respectively.

In the case of `COc1ccc(Sc2cc(OC)c(OC)c(OC)c2)cc1`, the IC50 is 16 nM in the assay with MCF7; 1200 nM in assay [3]; 3 nM with MDA-MB-435; 40 nM with HCT-8; 30 nM in the assay on SF-295; 3 nM in the assay with HL-60. Also, the Activity in the assay filed under Bos taurus [4] came out at 56%; in the assay listed under Bos taurus [1] it was 89%.

As to `COc1ccc(Cc2cc(OC)c(OC)c(OC)c2)cc1O`, the IC50 in the assay with MCF7 was 59 nM; in assay [3], 2900 nM. For the same compound, the Activity is 44% in the assay listed under Bos taurus [1] and 91% in the assay listed under Bos taurus [2].

Take `COc1ccc(C(=O)c2cc(OC)c(OC)c(OC)c2)cc1`: the figures for the IC50 (in the assay with MCF7; in [3]) were 160 nM and 2200 nM, respectively. The Activity in the assay filed under Bos taurus [1] came out at 50%; in the assay filed under Bos taurus [2], 95%.

As to `COc1ccc(S(=O)(=O)c2cc(OC)c(OC)c(OC)c2)cc1`, the IC50 in the assay with MCF7 is 2600 nM; in [3], > 40000 nM; in the assay on MDA-MB-435, 2320 nM; with HCT-8, 12200 nM; in the assay on SF-295, 8100 nM; in the assay with HL-60 it was 4750 nM. In addition, the results for the Activity in the assay filed under Bos taurus [1] and in the assay filed under Bos taurus [2] were 18% and 53%, respectively.

In turn, `COc1ccc(/C=C/c2cc(OC)c(OC)c(OC)c2)cc1O` [E-COMBRETASTATIN A-4] returned an IC50 with MCF7 of 1.4 nM. The Activity in the assay listed under Bos taurus [4] is 85%.

Regarding `COc1ccc([S+]([O-])c2cc(OC)c(OC)c(OC)c2)cc1` (centres undefined), the IC50 in the assay with MCF7 stood at 2200 nM; in [3], 31000 nM; with MDA-MB-435, 280 nM; in the assay on HCT-8 it was 470 nM; with SF-295, 1460 nM; in the assay on HL-60 it was 340 nM. Also, the results for the Activity in the assay listed under Bos taurus [1] and in the assay listed under Bos taurus [2] were 16% and 41%, respectively.

In the case of `COc1ccc(CCc2cc(OC)c(OC)c(OC)c2)cc1O`, the figures for the IC50 (in the assay with MCF7; in [3]) were 13 nM and 1600 nM, respectively. For the same compound, the Activity in the assay listed under Bos taurus [4] was 49%; in the assay listed under Bos taurus [1], 67%.

For the compound `COc1ccc(C(=O)c2cc(OC)c(OC)c(OC)c2)cc1O` [PHENSTATIN], the IC50 with MCF7 is 34 nM; in [3] it was 730 nM. The Activity in the assay filed under Bos taurus [4] turned out to be 70%; in the assay filed under Bos taurus [1], 78%.
